What was measured:
K562 [1] = assay: Compound was tested for its effect on UTP ribonucleotide levels of K562 cell at 100 uM concentration; format: functional, Homo sapiens
Outline: (§1)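 K562 cells (1×10^7) were treated with saline or agent for 2 h at 37 °C, harvested by centrifugation and washed with cold saline. They were extracted with cold 10% trichloroacetic acid, neutralized with 0.5 M tri-n-octylamine in freon, and analyzed by HPLC. Levels are in nmol/g and expressed as % of saline control. Significance was set at p < 0.05.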

K562 [2] = assay: compound was tested for its effect on IMPDH activity against K562 cells at 100 uM concentration; format: functional, Homo sapiens
Outline: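 K562 cells (1×10^6/mL, log phase) exposed 2 h at 37 °C to 10, 50 or 100 μM drug, or to saline. Cells washed and lysed in Tris-HCl pH 7.4/NaCl/MgCl2/NP-40/aprotinin, and the 13000g supernatant used as enzyme. Enzyme incubated 30 min at 37 °C with 286 μM [2,8-3H]IMP and 1 mM NAD. Tritium release counted; activity in nmol XMP/h/mg protein, as % of saline control.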

K562 [3] = assay: Compound was tested for its effect on GDP ribonucleotide levels of K562 cell at 50 uM concentration; format: functional, Homo sapiens; outline: as §1
K562 [4] = assay: Compound was tested for its effect on GTP ribonucleotide levels of K562 cell at 50 uM concentration; format: functional, Homo sapiens; outline: as §1
K562 [5] = assay: Formation of NAD analogue by compound at 100 uM concentration against human myelogenous leukemia K562; format: functional
Outline: (§2)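 K562 cells (1×10^7/10 mL) were labeled with 185 nM [2,8-3H]adenosine for 1 h at 37 °C, then given saline or analogue for 2 h. Cells were pelleted, washed with PBS and extracted in cold 10% trichloroacetic acid. Extracts were neutralized with 0.5 M tri-n-octylamine in freon and run on SAX HPLC with ammonium phosphate buffer. Results are pmol NAD analogue per 10^9 cells.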

K562 [6] = assay: Formation of NAD analogue by compound at 50 uM concentration against human myelogenous leukemia K562; format: functional; outline: as §2
K562 [7] = assay: Compound was tested for its effect on IMP ribonucleotide levels of K562 cell at 10 uM concentration; format: functional, Homo sapiens; outline: as §1
K562 [8] = assay: Compound was tested for its effect on IMP ribonucleotide levels of K562 cell at 50 uM concentration; format: functional, Homo sapiens; outline: as §1
K562 [9] = assay: Compound was tested for its effect on NAD ribonucleotide levels of K562 cell at 10 uM concentration; format: functional, Homo sapiens; outline: as §1
K562 [10] = assay: Compound was tested for its effect on NAD ribonucleotide levels of K562 cell at 50 uM concentration; format: functional, Homo sapiens; outline: as §1
K562 [11] = assay: Compound was tested for its effect on UDP ribonucleotide levels of K562 cell at 100 uM concentration; format: functional, Homo sapiens; outline: as §1
K562 [12] = assay: Inhibitory concentration against K562 human myelogenous leukemia cell line; format: functional, cell-based
Outline: (§3)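 Cells in log phase plated with a range of drug concentrations (B16 5×10^3 cells/well; P388, L1210, LLC 10^4 cells/well; HL-60, K562, LoVo 2.5×10^5 cells/well). Growth read by modified MTT after 72 h drug contact at 37 °C. IC50 taken as the concentration reducing optical absorption by 50%, from Chou regression analysis. Maximum concentration tested 200 μM.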

L1210 = assay: Inhibitory concentration against L1210 murine lymphocytic leukemia; format: functional, cell-based; settings: Mus musculus; outline: as §3
K562 [13] = assay: Compound was tested for its effect on IMPDH activity against K562 cells at 10 uM concentration; format: functional, Homo sapiens
Outline: (§4)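 Log-phase K562 cells (1×10^6/mL) were exposed to saline or agent for 2 h at 37 °C, washed and lysed (Tris-HCl pH 7.4, NaCl, MgCl2, 0.5% NP-40, aprotinin). The cleared supernatant was incubated 30 min at 37 °C with 286 μM [2,8-3H]IMP and 1 mM NAD. Tritium release was counted by scintillation. Activity is nmol XMP/h/mg protein, also given as % of control.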

K562 [14] = assay: Compound was tested for its effect on ADP ribonucleotide levels of K562 cell at 10 uM concentration; format: functional, Homo sapiens; outline: as §1
K562 [15] = assay: Compound was tested for its effect on AMP ribonucleotide levels of K562 cell at 100 uM concentration; format: functional, Homo sapiens; outline: as §1
K562 [16] = assay: Compound was tested for its effect on AMP ribonucleotide levels of K562 cell at 10 uM concentration; format: functional, Homo sapiens; outline: as §1
K562 [17] = assay: Compound was tested for its effect on AMP ribonucleotide levels of K562 cell at 50 uM concentration; format: functional, Homo sapiens; outline: as §1
K562 [18] = assay: Compound was tested for its effect on ATP ribonucleotide levels of K562 cell at 10 uM concentration; format: functional, Homo sapiens; outline: as §1
K562 [19] = assay: Compound was tested for its effect on ATP ribonucleotide levels of K562 cell at 50 uM concentration; format: functional, Homo sapiens; outline: as §1
K562 [20] = assay: Compound was tested for its effect on CDP ribonucleotide levels of K562 cell at 10 uM concentration; format: functional, Homo sapiens; outline: as §1
K562 [21] = assay: Compound was tested for its effect on CDP ribonucleotide levels of K562 cell at 50 uM concentration; format: functional, Homo sapiens; outline: as §1
K562 [22] = assay: Compound was tested for its effect on GDP ribonucleotide levels of K562 cell at 100 uM concentration; format: functional, Homo sapiens; outline: as §1
K562 [23] = assay: Compound was tested for its effect on GDP ribonucleotide levels of K562 cell at 10 uM concentration; format: functional, Homo sapiens; outline: as §1
LoVo = assay: Inhibitory concentration against LoVo human colon adenocarcinoma cell lines; format: functional, cell-based; outline: as §3
Mus musculus [24] = assay: Average weight change of mice from onset to termination of drug treatment at 100 mg/kg dose; early death due to toxicity; format: functional, organism-based; set-up: dose 100 mg/kg
Outline: (§5)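 Female BD2F1 mice (8 weeks, 20–22 g), eight per group, injected ip with 10^5 L1210 cells on day 0. From 24 h later, drug in 0.9% NaCl was given ip once daily for 9 days. Body weight change was averaged from onset to termination of treatment. Early deaths from toxicity were recorded.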

Mus musculus [25] = assay: Average weight change of mice from onset to termination of drug treatment at 6.2 mg/kg dose; format: functional; outline: as §5
Mus musculus [26] = assay: Compound was tested for ratio of survival time of treated to control mice x100 at 100 mg/kg dose; format: functional
Outline: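 Female BD2F1 mice (8 weeks old, 20–22 g), eight per group, injected ip with 10^5 L1210 leukemia cells on day 0. Starting 24 h later, drug dissolved in 0.9% NaCl given ip once daily for 9 consecutive days. % T/C = survival time of treated/control mice × 100. Body weight change tracked from start to end of treatment.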

Mus musculus [27] = assay: Average weight change of mice from onset to termination of drug treatment at 25 mg/kg dose; format: functional; outline: as §5
[28] = Ratio of IC50 against HL-60; format: functional
Outline: (§6)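 Antiproliferative assay scoring [125I]-5-iodo-2'-deoxyuridine incorporation into DNA after 72 h drug–cell contact. Run on normal human bone marrow from five donors and in three assays on HL-60. Ratio is antilog(mean log IC50 or IC90) on bone marrow over the same on HL-60. Range limits are antilog(mean log IC50 ± 2SD).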

[29] = IC50 ratio against bone marrow samples to HL-60; format: functional; outline: as §6
[30] = IC90 ratio against bone marrow samples to HL-60; format: functional; outline: as §6
K562 [31] = assay: Compound was tested for its effect on UMP ribonucleotide levels of K562 cell at 10 uM concentration; format: functional, Homo sapiens; outline: as §1
HL-60 = assay: Inhibitory concentration against human HL-60 cell line(activity expressed as range); format: functional; outline: as §6
K562 [32] = assay: Compound was tested for its effect on IMPDH activity against K562 cells at 50 uM concentration; format: functional, Homo sapiens; outline: as §4

Work on NC(=O)c1csc([C@@H]2O[C@H](CO)[C@@H](O)[C@H]2O)c1 yielded a Control (K562 [1]) of 87%, a Control (K562 [2]) of 22% and a Control (K562 [3]) of 79%. For the same compound, the Control (K562 [4]) was 58%, the Formation (K562 [5]) was 886 pmol/10^9 cells and the Formation (K562 [6]) was 505 pmol/10^9 cells. For the same compound, the Control (K562 [7]) was 314%, the Control (K562 [8]) was 594% and the Control (K562 [9]) was 81%. It also gave a Control (K562 [10]) of 66%, a Control (K562 [11]) of 131% and an IC50 (K562 [12]) of 8.8 µM. The IC50 (L1210) was 7.6 µM, the Activity (K562 [13]) was 2.8 and the Control (K562 [14]) was 122%. For the same compound, the Control (K562 [15]) was 131%, the Control (K562 [16]) was 156% and the Control (K562 [17]) was 140%. For the same compound, the Control (K562 [18]) was 92%, the Control (K562 [19]) was 88% and the Control (K562 [20]) was 84%. The Control (K562 [21]) was 82%, the Control (K562 [22]) was 77% and the Control (K562 [23]) was 97%. The IC50 (LoVo) was 102 µM, the Change (Mus musculus [24]) was “Toxic” and the Change (Mus musculus [25]) was 8.5%. The T/C (Mus musculus [26]) was <100%, the Change (Mus musculus [27]) was -9.8% and the Ratio [28] was 5.9. The Ratio [29] was 21.9, the Ratio [30] was >10 and the Control (K562 [31]) was 110%. For the same compound, the IC90 (HL-60) was 8.3 µM and the Activity (K562 [32]) was 1.85.
